From ChEMBL document CHEMBL1143802, “Synthesis and biological evaluation of some 6-substituted purines” (Eur J Med Chem, 2007)

Assays:
Leishmania amazonensis = test: Antileishmanial activity against Leishmania amazonensis MHOM/Br/75/Josefa promastigotes by MTT colorimetric method; assay type: functional, organism-based
Method in brief: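 Log-phase promastigotes grown at 24 °C in Warren's medium (brain heart infusion with hemin and folic acid) plus 10% fetal bovine serum. Seeded at 2 million cells/mL and preincubated 1 h at 24 °C. Compounds added in water or DMSO (up to 1% v/v), each concentration in triplicate. Incubated three days, viability read by MTT, and IC50 taken as 50% growth inhibition.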

Leishmania chagasi = test: Antileishmanial activity against Leishmania chagasi MHOM/Br/74/PP75 promastigotes by MTT colorimetric method; assay type: functional, organism-based
Method in brief: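 Log-phase promastigotes kept at 24 °C in Medium 199 plus 10% fetal bovine serum. Seeded at 3 million cells/mL and held 1 h at 24 °C before compound addition in water or DMSO (up to 1% v/v). Each concentration run in triplicate over a three-day incubation. Viability measured by MTT; IC50 is the concentration giving 50% growth inhibition.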

| SMILES | IC50 (Leishmania amazonensis) | IC50 (Leishmania chagasi) |
| --- | --- | --- |
| c1nc(SCCCNC2CCCCC2)c2nc[nH]c2n1 | > 227 µM | > 227 µM |
| NCCSCCCSc1ncnc2[nH]cnc12 | 50 µM | > 227 µM |
| O=C(O)CSc1ncnc2[nH]cnc12 | 39 µM | > 227 µM |
| O=C1c2ccccc2C(=O)N1CCCCSc1ncnc2[nH]cnc12 | > 227 µM | > 227 µM |
| ClCCCSc1ncnc2[nH]cnc12 | 50 µM | > 227 µM |
| CO[C@@H]1O[C@H](CSc2ncnc3[nH]cnc23)[C@H]2OC(C)(C)O[C@@H]12 | > 227 µM | > 227 µM |
| NCCNCCCSc1ncnc2[nH]cnc12 | > 227 µM | > 227 µM |
| CC1(C)O[C@H]2[C@@H](O1)[C@@H](CSc1ncnc3[nH]cnc13)O[C@@H]1OC(C)(C)O[C@@H]12 | > 227 µM | > 227 µM |
| CO[C@@H]1O[C@H](CSc2ncnc3[nH]cnc23)[C@@H](O)[C@H]1O | 29 µM | > 227 µM |
| CCOC(=O)CSc1ncnc2[nH]cnc12 | > 227 µM | > 227 µM |
| CC1(C)O[C@H]2[C@H]3OC(C)(C)O[C@]3(CSc3ncnc4[nH]cnc34)OC[C@H]2O1 | > 227 µM | > 227 µM |
| C[C@@H]1[C@H](O)[C@@H](C)/C=C/C=C/C=C/C=C/C=C/C=C/C=C/[C@H](O[C@@H]2O[C@H](C)[C@@H](O)[C@H](N)[C@@H]2O)C[C@@H]2O[C@](O)(C[C@@H](O)C[C@@H](O)[C@H](O)CC[C@@H](O)C[C@@H](O)CC(=O)O[C@H]1C)C[C@H](O)[C@H]2C(=O)O [AMPHOTERICIN B] | 0.9 µM | 1.9 µM |
| Sc1ncnc2nc[nH]c12 [MERCAPTOPURINE ANHYDROUS] | > 227 µM | > 227 µM |
